# Measured values: ChEMBL document CHEMBL1140733, “Comprehensive study of sansalvamide A derivatives and their structure-activity relationships against drug-resistant colon cancer cell lines” (J Med Chem, 2008)
# Square brackets hold non-standard residues; d marks the D form. Peptide text beside a SMILES is read from it. * marks the point of attachment. Cbz = O=C(OCc1ccccc1)*
# Legend:
# HCT-116 [1] = assay: Cytotoxicity against multidrug-resistant human HCT116 cells at 1 uM by thymidine incorporation assay; assay type: functional
# Procedure, shortened: (§1)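 HCT-116 cells were grown in IMDM and HCT-15 in RPMI 1640, each with L-glutamine, 10% FBS and penicillin-streptomycin, at 3000 cells/well. Compound was applied at 1 µM in 1% DMSO for 72 h total, with 3H-thymidine added for the final 16 h. Percent growth inhibition versus DMSO controls was scintillation-counted, averaging three wells in each of three assays.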
# HCT-15 [2] = assay: Cytotoxicity against multidrug-resistant human HCT15 cells by thymidine incorporation assay; assay type: functional, cell-based
# Procedure, shortened: (§2)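 Cells (3000/well) were plated in IMDM (HCT-116), RPMI 1640 (HCT-15) or MEM (WS-1), each with L-glutamine, 10% FBS and 0.1% penicillin-streptomycin. Compounds in DMSO (1% in all wells) were added after about 6 h and left for 72 h, with 3H-thymidine pulsed for the last 16 h. Uptake was scintillation-counted against DMSO controls. IC50 came from four-concentration curves, three experiments in quadruplicate.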
# [3] = Cytotoxicity against human WS1 cells by thymidine incorporation assay; assay type: cell-based; procedure, shortened: as §2
# HCT-116 [4] = assay: Cytotoxicity against multidrug-resistant human HCT116 cells by thymidine incorporation assay; assay type: functional, cell-based; procedure, shortened: as §2
# HCT-15 [5] = assay: Cytotoxicity against multidrug-resistant human HCT15 cells at 1 uM by thymidine incorporation assay; assay type: functional; procedure, shortened: as §1
# HCT-116 [6] = assay: Selectivity for multidrug-resistant human HCT116 cells over human WS1 cells; assay type: functional
# HCT-15 [7] = assay: Selectivity for multidrug-resistant human HCT15 cells over human WS1 cells; assay type: functional
smiles,measurement,setting,value
"CC(C)C[C@@H]1NC(=O)[C@H](Cc2ccccc2)NC(=O)[C@H](CC(C)C)NC(=O)[C@@H](C(C)C)N(C)C(=O)[C@H](CC2CCCCC2)NC1=O (HELM PEPTIDE1{[Cha].[CC(C)[C@H](C(=O)[*:2])N(C)[*:1]].L.F.L}$PEPTIDE1,PEPTIDE1,1:R1-5:R2$$$V2.0)",inhibition at 1 µM,HCT-116 [1],48%
same,IC50,HCT-15 [2],0.8 µM
same,IC50,[3],4 µM
same,IC50,HCT-116 [4],2.1 µM
same,inhibition at 1 µM,HCT-15 [5],60%
"CC(C)C[C@@H]1NC(=O)[C@H](Cc2ccccc2)NC(=O)[C@@H](CC(C)C)NC(=O)[C@H](C(C)C)NC(=O)[C@H](CC(C)C)NC1=O (HELM PEPTIDE1{F.L.L.V.[dL]}$PEPTIDE1,PEPTIDE1,1:R1-5:R2$$$V2.0)",inhibition at 1 µM,HCT-116 [1],18%
same,IC50,HCT-15 [2],> 50 µM
same,IC50,HCT-116 [4],> 50 µM
same,inhibition at 1 µM,HCT-15 [5],10%
"CC(C)C[C@@H]1NC(=O)[C@H](Cc2ccccc2)NC(=O)[C@@H](CC(C)C)N(C)C(=O)[C@H](C(C)C)NC(=O)[C@H](CC(C)C)NC1=O (HELM PEPTIDE1{F.L.L.V.[CC(C)C[C@H](C(=O)[*:2])N(C)[*:1]]}$PEPTIDE1,PEPTIDE1,1:R1-5:R2$$$V2.0)",inhibition at 1 µM,HCT-116 [1],25%
same,IC50,HCT-15 [2],> 50 µM
same,IC50,HCT-116 [4],> 50 µM
same,inhibition at 1 µM,HCT-15 [5],33%
"CC(C)C[C@@H]1NC(=O)[C@H](CC(C)C)NC(=O)[C@H](Cc2ccccc2)N(C)C(=O)[C@H](CC(C)C)NC(=O)[C@H](C(C)C)NC1=O (HELM PEPTIDE1{[meF].L.L.V.L}$PEPTIDE1,PEPTIDE1,1:R1-5:R2$$$V2.0)",inhibition at 1 µM,HCT-116 [1],2%
same,IC50,HCT-15 [2],> 50 µM
same,IC50,HCT-116 [4],> 50 µM
same,inhibition at 1 µM,HCT-15 [5],18%
"CC(C)C[C@@H]1NC(=O)[C@H](C(C)C)NC(=O)[C@H](CC(C)C)N(C)C(=O)[C@@H](CC(C)C)NC(=O)[C@@H](Cc2ccccc2)NC1=O (HELM PEPTIDE1{[dL].[meL].V.L.[dF]}$PEPTIDE1,PEPTIDE1,1:R1-5:R2$$$V2.0)",inhibition at 1 µM,HCT-116 [1],64%
same,IC50,HCT-15 [2],2.2 µM
same,IC50,[3],136 µM
same,IC50,HCT-116 [4],0.7 µM
same,inhibition at 1 µM,HCT-15 [5],42%
"CC(C)C[C@@H]1NC(=O)[C@H](C(C)C)NC(=O)[C@H](CC(C)C)NC(=O)[C@@H](CC(C)C)N(C)C(=O)[C@H](Cc2ccccc2)NC1=O (HELM PEPTIDE1{[CC(C)C[C@H](C(=O)[*:2])N(C)[*:1]].L.V.L.F}$PEPTIDE1,PEPTIDE1,1:R1-5:R2$$$V2.0)",inhibition at 1 µM,HCT-116 [1],42%
same,IC50,HCT-15 [2],1.2 µM
same,IC50,[3],200 µM
same,IC50,HCT-116 [4],2 µM
same,inhibition at 1 µM,HCT-15 [5],48%
"CC(C)C[C@@H]1NC(=O)[C@H](CC(C)C)NC(=O)[C@@H](Cc2ccc(O)cc2)NC(=O)[C@H](CC(C)C)NC(=O)[C@H](C(C)C)NC1=O (HELM PEPTIDE1{L.L.V.L.[dY]}$PEPTIDE1,PEPTIDE1,1:R1-5:R2$$$V2.0)",inhibition at 1 µM,HCT-116 [1],45%
same,IC50,HCT-15 [2],1 µM
same,IC50,[3],200 µM
same,IC50,HCT-116 [4],1.5 µM
same,inhibition at 1 µM,HCT-15 [5],47%
Nc1ccn([C@@H]2O[C@H](CO)[C@@H](O)C2(F)F)c(=O)n1 [GEMCITABINE],IC50,HCT-15 [2],11.8 µM
same,IC50,[3],200 µM
same,IC50,HCT-116 [4],14.3 µM
"CC(C)C[C@@H]1NC(=O)[C@H](Cc2ccccc2)NC(=O)[C@H](CC(C)C)N(C)C(=O)[C@H](C(C)C)NC(=O)[C@H](CC(C)C)NC1=O (HELM PEPTIDE1{F.L.L.V.[meL]}$PEPTIDE1,PEPTIDE1,1:R1-5:R2$$$V2.0)",inhibition at 1 µM,HCT-116 [1],20%
same,IC50,HCT-15 [2],> 50 µM
same,IC50,HCT-116 [4],> 50 µM
same,inhibition at 1 µM,HCT-15 [5],3%
"CC(C)C[C@@H]1NC(=O)[C@H](Cc2ccccc2)NC(=O)[C@H](CC(C)C)NC(=O)[C@@H](C(C)C)NC(=O)[C@H](CC(C)C)NC1=O (HELM PEPTIDE1{F.L.L.[dV].L}$PEPTIDE1,PEPTIDE1,1:R1-5:R2$$$V2.0)",inhibition at 1 µM,HCT-116 [1],48%
same,IC50,HCT-15 [2],0.8 µM
same,IC50,[3],20 µM
same,IC50,HCT-116 [4],1.3 µM
same,inhibition at 1 µM,HCT-15 [5],48%
"CC(C)C[C@@H]1NC(=O)[C@H](C(C)C)NC(=O)[C@H](CC(C)C)NC(=O)[C@H](CC(C)C)N(C)C(=O)[C@H](Cc2ccccc2)NC1=O (HELM PEPTIDE1{F.[meL].L.V.L}$PEPTIDE1,PEPTIDE1,1:R1-5:R2$$$V2.0)",inhibition at 1 µM,HCT-116 [1],59%
same,IC50,HCT-15 [2],4.5 µM
same,IC50,[3],200 µM
same,IC50,HCT-116 [4],0.8 µM
same,inhibition at 1 µM,HCT-15 [5],35%
CC(C)C[C@@H]1NC(=O)[C@H](Cc2ccccc2)NC(=O)[C@@H](Cc2ccccc2)N(C)C(=O)[C@H](C(C)C)NC(=O)[C@H](CC(C)C)NC1=O,inhibition at 1 µM,HCT-116 [1],59%
same,IC50,HCT-15 [2],0.7 µM
same,Ratio IC50,HCT-116 [6],>250
same,IC50,[3],200 µM
same,IC50,HCT-116 [4],0.8 µM
same,inhibition at 1 µM,HCT-15 [5],57%
same,Ratio IC50,HCT-15 [7],>250
"CC(C)C[C@@H]1NC(=O)[C@H](CC(C)C)NC(=O)[C@@H](Cc2ccccc2)NC(=O)[C@H](CC(C)C)NC(=O)[C@H](C(C)C)NC1=O (HELM PEPTIDE1{L.L.V.L.[dF]}$PEPTIDE1,PEPTIDE1,1:R1-5:R2$$$V2.0)",inhibition at 1 µM,HCT-116 [1],30%
same,IC50,HCT-15 [2],> 50 µM
same,IC50,HCT-116 [4],> 50 µM
same,inhibition at 1 µM,HCT-15 [5],26%
CC(C)C[C@@H]1NC(=O)[C@H](Cc2ccccc2)NC(=O)[C@H](CC(C)C)NC(=O)[C@@H](C(C)C)NC(=O)[C@H](CCCCNC(=O)OCc2ccccc2)NC1=O (cyclo(FLK(Cbz)[dV]L)),inhibition at 1 µM,HCT-116 [1],16%
same,inhibition at 1 µM,HCT-15 [5],3%
"CC(C)C[C@@H]1NC(=O)[C@H](Cc2ccccc2)NC(=O)[C@H](CC(C)C)NC(=O)[C@@H](C(C)C)N(C)C(=O)[C@H](CC(C)C)NC1=O (HELM PEPTIDE1{F.L.L.[CC(C)[C@H](C(=O)[*:2])N(C)[*:1]].L}$PEPTIDE1,PEPTIDE1,1:R1-5:R2$$$V2.0)",inhibition at 1 µM,HCT-116 [1],19%
same,inhibition at 1 µM,HCT-15 [5],21%
"CC(C)[C@@H]1NC(=O)[C@H](CC2CCCCC2)NC(=O)[C@H](CO)NC(=O)[C@H](Cc2ccccc2)NC(=O)[C@@H](Cc2ccccc2)N(C)C1=O (HELM PEPTIDE1{[Cha].V.[CN([C@H](Cc1ccccc1)C(=O)[*:2])[*:1]].F.S}$PEPTIDE1,PEPTIDE1,1:R1-5:R2$$$V2.0)",inhibition at 1 µM,HCT-116 [1],34%
same,inhibition at 1 µM,HCT-15 [5],20%
"CC(C)[C@@H]1NC(=O)[C@H](Cc2ccccc2)NC(=O)[C@@H](CO)NC(=O)[C@H](C(C)C)NC(=O)[C@H](C(C)C)NC1=O (HELM PEPTIDE1{F.V.V.V.[dS]}$PEPTIDE1,PEPTIDE1,1:R1-5:R2$$$V2.0)",inhibition at 1 µM,HCT-116 [1],0%
same,inhibition at 1 µM,HCT-15 [5],18%
"CC(C)C[C@@H]1NC(=O)[C@H](Cc2ccccc2)NC(=O)[C@H](CC(C)C)NC(=O)[C@H](C(C)C)NC(=O)[C@H](CC(C)C)NC1=O (HELM PEPTIDE1{F.L.L.V.L}$PEPTIDE1,PEPTIDE1,1:R1-5:R2$$$V2.0)",inhibition at 1 µM,HCT-116 [1],28%
same,IC50,HCT-15 [2],46 µM
same,IC50,[3],200 µM
same,IC50,HCT-116 [4],25 µM
same,inhibition at 1 µM,HCT-15 [5],10%
